This note sets out measurements from ChEMBL document CHEMBL1136314, “Biphenyl-based analogues of thiolactomycin, active against Mycobacterium tuberculosis mtFabH fatty acid condensing enzyme” (Bioorg Med Chem Lett, 2003).

The assay addresses T1, Mycobacterial beta-ketoacyl-[acyl-carrier-protein] synthase III (Mycobacterium tuberculosis, UniProt P9WNG3).
T1 sequence (P9WNG3 whole entry): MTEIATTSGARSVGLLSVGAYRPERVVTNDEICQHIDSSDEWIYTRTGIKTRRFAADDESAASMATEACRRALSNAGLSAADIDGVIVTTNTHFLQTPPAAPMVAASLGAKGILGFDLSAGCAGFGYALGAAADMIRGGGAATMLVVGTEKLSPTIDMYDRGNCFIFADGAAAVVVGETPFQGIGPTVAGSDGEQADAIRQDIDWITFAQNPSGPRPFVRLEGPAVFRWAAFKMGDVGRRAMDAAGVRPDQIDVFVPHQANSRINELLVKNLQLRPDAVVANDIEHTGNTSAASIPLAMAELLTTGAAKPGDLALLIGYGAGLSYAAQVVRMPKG
Briefly: In vitro inhibitory activity against the recombinant Mycobacterium tuberculosis Beta-ketoacyl-ACP synthase III mtFabH condensing enzyme. Further details: species or system H37Rv. The essentials:
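Direct end-point scintillation proximity assay with E. coli-expressed recombinant mtFabH (1.0 nM), biotinylated malonyl-ecACP, and myristoyl-CoA in 100 mM sodium phosphate with 0.01% CHAPS and 1 mM DTT. Compounds in DMSO were tested from 500 down to 0.98. After a 5-min 30 °C preincubation, [3H]myristoyl-CoA was added and reacted 20 min at 30 °C. Ethanol quench, streptavidin beads, bead-bound radioactivity counted, IC50 derived.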
Take `CC1=C(O)C(C)(Cc2cccc(-c3ccccc3)c2)SC1=O` (configuration not stated): the IC50 came to 215 µM. The same measure for `CC1=C(O)C(C)(Cc2ccc(-c3ccc(C)cc3)cc2)SC1=O` (configuration not stated): 52 µM; for `CC1=C(O)C(C)(Cc2ccc(I)cc2)SC1=O` (configuration not stated): 153 µM; for `COc1cccc(CC2(C)SC(O)=C(C)C2=O)c1` (configuration not stated): above 500 µM.

For `CC1=C(O)C(C)(Cc2ccc(-c3ccccc3)cc2)SC1=O` (configuration not stated), the half-maximal inhibitory concentration (IC50) was found to be 51 µM. The figure for `CC1=C(O)C(C)(Cc2ccc(C(C)(C)C)cc2)SC1=O` (configuration not stated) is 43 µM. The same measure for `CC1=C(O)C(C)(Cc2ccccc2)SC1=O` (configuration not stated): above 250 µM. The same measure for `CC1=C(O)C(C)(Cc2cc(F)cc(F)c2)SC1=O` (configuration not stated): 263 µM; for `CC1=C(O)C(C)(Cc2ccc(-c3ccc(COCc4ccccc4)cc3)cc2)SC1=O` (configuration not stated): 17 µM; for `CC1=C(O)C(C)(Cc2ccc(-c3ccc(C(C)(C)C)cc3)cc2)SC1=O` (configuration not stated): 25 µM. As to `CC1=C(O)C(C)(Cc2cccc(Oc3ccccc3)c2)SC1=O` (configuration not stated), the IC50 was determined as 52 µM. With `CC1=C(O)C(C)(Cc2ccc(C)cc2)SC1=O` (configuration not stated), the IC50 stood at 112 µM.

Turning to `CC1=C(O)C(C)(Cc2ccc(-c3ccc(CO)cc3)cc2)SC1=O` (configuration not stated), the half-maximal inhibitory concentration (IC50) was found to be 19 µM. With `CC1=C(O)C(C)(Cc2ccc(F)cc2F)SC1=O` (configuration not stated), the IC50 was 246 µM. The figure for `COc1ccc(CC2(C)SC(O)=C(C)C2=O)cc1` (configuration not stated) is 155 µM; for `CC1=C(O)C(C)(Cc2ccc(-c3ccc(C=O)cc3)cc2)SC1=O` (configuration not stated) it is 29 µM; for `CC(=O)Nc1cccc(-c2ccc(CC3(C)SC(O)=C(C)C3=O)cc2)c1` (configuration not stated) it is 119 µM.
